Published values from different studies.
Protocols differ between the studies behind these lines.
Dipeptidyl peptidase 2: Dipeptidyl peptidase 2 (Homo sapiens, UniProt Q9UHL4)
PTGS2: Prostaglandin G/H synthase 2 (PTGS2, Homo sapiens, UniProt P35354)
CASP7: Caspase-7 (CASP7, Homo sapiens, UniProt P55210)

Compound | target | observed | mode | technique | concentration | inhibition
CCOC(=O)c1ccc(OC(=O)CCCCCNC(=N)N)cc1 | Dipeptidyl peptidase 2 | enzyme activity | inhibitor |  | 10 µM | 83%
CC(C)C[C@H](NC(=O)[C@H](Cc1ccccc1)NC(=O)c1cnccn1)B(O)O | Dipeptidyl peptidase 2 | enzyme activity | inhibitor |  | 33 µM | 78.7%
C#Cc1n[nH]c2c(-c3cn(C(C)c4ccccn4)c(=O)[nH]c3=O)cc(F)cc12 (centres unmarked) | Ribosomal protein S6 kinase beta-1 (RPS6KB1, Homo sapiens, UniProt P23443) | enzyme activity | inhibitor |  | 1 µM | -2.1%
CN(C)C(=O)COC(=O)Cc1ccc(OC(=O)c2ccc(NC(=N)N)cc2)cc1 | Ubiquitin carboxyl-terminal hydrolase isozyme L3 (UCHL3, Homo sapiens, UniProt P15374) | enzyme activity | inhibitor |  | 10 µM | 3%
O=C(Nc1cccnn1)N1CCN([C@@H]2CCOc3cc(C(F)(F)F)ccc32)CC1 | Melanocyte-stimulating hormone receptor (Mc1r, Mus musculus, UniProt Q01727) | cell-free assay |  |  | 20 µM | 0%
CC(C)N1CCC[C@H]1CNC(=O)c1cn(C2CCCC2)c(=O)c2c1c1ccccc1n2C | Alpha-1D adrenergic receptor (ADRA1D, Homo sapiens, UniProt P25100) | ligand displacement |  | radioligand | 10 µM | 9%
Nc1ccc(-c2ccccc2)c(-c2nc3ccccc3s2)c1 | PTGS2 | enzyme activity | inhibitor | absorbance | 10 µM | 12.4%
CC(=O)N[C@@H](CC(=O)O)C(=O)N[C@@H](CC(N)=O)C(=O)N[C@@H](CC(C)C)C(=O)N[C@H](C=O)CC(=O)O | CASP7 | enzyme activity | inhibitor |  | 5 nM | 8%
CCN(CC)CCCC[C@H](NC(=O)[C@H](CC(C)C)NC(=O)[C@H](C)NC(=O)[C@H](Cc1ccccc1)NC(=O)c1ccc(C(C)(C)C)cc1)C(=O)N[C@@H](CO)C(=O)OC | Neuropeptide Y receptor type 2 (NPY2R, Homo sapiens, UniProt P49146) | ligand displacement |  | radioligand | 10 µM | 10%
Cn1cc(-c2cccc(N3CCc4c(sc5c4CC(C)(C)C5)C3=O)c2CO)cc(Nc2ccncn2)c1=O | Dual specificity tyrosine-phosphorylation-regulated kinase 3 (DYRK3, Homo sapiens, UniProt O43781) | enzyme activity | inhibitor |  | 1 µM | 6%
Cc1ccc(-c2nc3ccccc3s2)c(-c2ccc(S(N)(=O)=O)cc2)c1 | PTGS2 | enzyme activity | inhibitor | absorbance | 10 µM | 87.3%
OC(c1ccc(F)cc1)C(F)(F)CCN1CCC(O)(c2ccc(Cl)cc2)CC1 (racemic) | Sigma non-opioid intracellular receptor 1 (SIGMAR1, Cavia porcellus, UniProt Q60492) | ligand displacement |  | radioligand | 10 µM | > 50%
CS(=O)(=O)c1ccc(-c2ncccc2-c2nc3ccccc3s2)cc1 | PTGS2 | enzyme activity | inhibitor | absorbance | 10 µM | 84.7%
COCc1c(-c2cc3cc(C)cc(OC)c3s2)c2c(N)ncnn2c1CN1CCNC(=O)C1 | Alpha-2B adrenergic receptor (ADRA2B, Homo sapiens, UniProt P18089) | ligand displacement |  | radioligand | 10 µM | 34%
Nc1ccc(-c2nc3ccccc3s2)c(-c2ccc(O)cc2)c1 | PTGS2 | enzyme activity | inhibitor | absorbance | 10 µM | 15.3%
N=C(N)c1ccc2cc(OC(=O)c3ccc(N=C(N)N)cc3)ccc2c1 | CASP7 | enzyme activity | inhibitor |  | 10 µM | 1%
Cc1ccc(-c2nc3ccccc3s2)c(-c2ccc(O)cc2)c1 | PTGS2 | enzyme activity | inhibitor | absorbance | 10 µM | 35.4%
Cn1cc(-c2cc(F)cc(N3CCn4c(cc5c4CCCC5)C3=O)c2CO)cc(Nc2ccc(N3CCN(C4COC4)CC3)cn2)c1=O | Protein kinase C zeta type (PRKCZ, Homo sapiens, UniProt Q05513) | enzyme activity | inhibitor |  | 0.1 µM | -2%
Oc1ccc(-c2ncccc2-c2nc3ccccc3s2)cc1 | PTGS2 | enzyme activity | inhibitor | absorbance | 10 µM | 8%
N#Cc1ccc(NCCNCC(=O)N2N=CCC2C#N)nc1 (centres unmarked) | Dipeptidyl peptidase 2 | enzyme activity | inhibitor |  | 1 µM | 8%
